Assay results: ChEMBL document CHEMBL3351863, “Optimization of 2-phenyl-pyrimidine-4-carboxamides towards potent, orally bioavailable and selective P2Y(12) antagonists for inhibition of platelet aggregation” (Bioorg Med Chem Lett, 2014); call rule not given here

Columns and labels:
Liver microsome [1] = test: Metabolic stability assay in rat liver microsomes assessed as parent drug disappearance at 1 uM after 20 mins by HPLC and mass spectrometry method; format: ADME
[2] = Solubility in basic pH; format: physicochemical
Cytochrome P450 3A4 [3] = molecular target: T1, Cytochrome P450 3A4 (Homo sapiens, UniProt P08684); test: Inhibition of CYP3A4 in human liver microsomes assessed as reduction in testosterone 6beta-hydroxylation; format: ADME
Cytochrome P450 3A4 [4] = molecular target: T1, Cytochrome P450 3A4; test: Inhibition of CYP3A4 in human liver microsomes assessed as reduction in midazolam 1'-hydroxylation; format: ADME
Liver microsome [5] = test: Metabolic stability assay in human liver microsomes assessed as parent drug disappearance at 1 uM after 20 mins by HPLC and mass spectrometry method; format: ADME
[6] = molecular target: Voltage-gated inwardly rectifying potassium channel KCNH2 (Homo sapiens, UniProt Q12809); test: Inhibition of human ERG expressed in HEK cells by patch-clamp assay; format: cell-based; settings: hek293
[7] = Solubility in neutral pH; format: physicochemical
Cytochrome P450 2C9 = Cytochrome P450 2C9 (Homo sapiens, UniProt P11712); test: Inhibition of CYP2C9 in human liver microsomes assessed as reduction in diclofenac 4'-hydroxylation; format: ADME
Platelet [8] = test: Inhibition of ADP-induced platelet aggregation in human platelet rich plasma assessed as remaining activity at 500 nM by in-vitro light transmission aggregometry assay; format: functional
Summary of the method: (§1)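 Light transmission aggregometry in human platelet-rich plasma; compound incubated, aggregation triggered with 3 µM ADP; remaining activity (RA) recorded at a single compound level (1000, 500 or 100 nM).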

P2Y purinoceptor 12 = P2Y purinoceptor 12 (Homo sapiens, UniProt Q9H244); test: Displacement of [3H]-2-methyl-thio-adenosine 5'-diphosphate from human recombinant P2Y12 expressed in CHO cell membranes by scintillation counting method
Summary of the method: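 CHO cells expressing recombinant P2Y₁₂ receptors, incubated with tritium-labeled 2-methyl-thio-adenosine 5'-diphosphate plus test compound; IC₅₀ from displacement curves, each point in triplicate; reference compound run with every compound set, and set re-analyzed if its IC₅₀ fell outside pre-set 95% confidence interval.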

Cytochrome P450 2D6 = Cytochrome P450 2D6 (Homo sapiens, UniProt P10635); test: Inhibition of CYP2D6 in human liver microsomes assessed as reduction in dextromethorphan-O demethylation; format: ADME
Platelet [9] = test: Inhibition of ADP-induced platelet aggregation in human platelet rich plasma assessed as remaining activity at 1000 nM by in-vitro light transmission aggregometry assay; format: functional; summary of the method: as §1
Platelet [10] = test: Inhibition of ADP-induced platelet aggregation in human platelet rich plasma by in-vitro light transmission aggregometry assay; format: functional
Summary of the method: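 Human platelet-rich plasma incubated with compound, aggregation induced by 3 µM ADP and read by light transmission aggregometry; IC₅₀ derived from concentration–response curve.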

Platelet [11] = test: Inhibition of ADP-induced platelet aggregation in human platelet rich plasma assessed as remaining activity at 100 nM by in-vitro light transmission aggregometry assay; format: functional; summary of the method: as §1
[12] = Potency shift, ratio of IC50 for inhibition of ADP-induced platelet aggregation in human platelet rich plasma to IC50 for displacement of [3H]-2-methyl-thio-adenosine 5'-diphosphate from human recombinant P2Y12 expressed in CHO cell membranes

Cytochrome P450 2D6, sequence (P10635 whole entry): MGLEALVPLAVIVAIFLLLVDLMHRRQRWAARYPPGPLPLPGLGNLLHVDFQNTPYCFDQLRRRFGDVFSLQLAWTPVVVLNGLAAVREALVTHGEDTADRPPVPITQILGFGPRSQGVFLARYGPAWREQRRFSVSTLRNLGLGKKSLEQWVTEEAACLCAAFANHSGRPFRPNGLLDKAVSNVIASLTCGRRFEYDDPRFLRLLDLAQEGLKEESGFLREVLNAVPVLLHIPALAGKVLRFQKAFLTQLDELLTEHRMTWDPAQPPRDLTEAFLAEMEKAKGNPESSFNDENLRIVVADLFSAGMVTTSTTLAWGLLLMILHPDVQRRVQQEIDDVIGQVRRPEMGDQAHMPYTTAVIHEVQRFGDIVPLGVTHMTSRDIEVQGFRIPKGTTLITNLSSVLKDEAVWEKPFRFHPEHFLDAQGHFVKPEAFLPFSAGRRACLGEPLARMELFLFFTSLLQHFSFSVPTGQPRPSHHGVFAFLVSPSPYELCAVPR
P2Y purinoceptor 12, sequence (Q9H244 whole entry): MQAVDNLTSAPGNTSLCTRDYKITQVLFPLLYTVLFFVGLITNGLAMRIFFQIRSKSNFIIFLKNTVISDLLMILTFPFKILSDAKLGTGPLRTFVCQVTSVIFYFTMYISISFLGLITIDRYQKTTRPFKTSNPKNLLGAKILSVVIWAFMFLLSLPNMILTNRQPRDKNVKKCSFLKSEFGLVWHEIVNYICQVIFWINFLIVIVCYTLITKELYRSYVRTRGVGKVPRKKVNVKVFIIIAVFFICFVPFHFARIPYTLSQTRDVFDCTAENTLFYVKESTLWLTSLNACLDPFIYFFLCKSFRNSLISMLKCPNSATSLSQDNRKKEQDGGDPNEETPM
Cytochrome P450 2C9, sequence (P11712 whole entry): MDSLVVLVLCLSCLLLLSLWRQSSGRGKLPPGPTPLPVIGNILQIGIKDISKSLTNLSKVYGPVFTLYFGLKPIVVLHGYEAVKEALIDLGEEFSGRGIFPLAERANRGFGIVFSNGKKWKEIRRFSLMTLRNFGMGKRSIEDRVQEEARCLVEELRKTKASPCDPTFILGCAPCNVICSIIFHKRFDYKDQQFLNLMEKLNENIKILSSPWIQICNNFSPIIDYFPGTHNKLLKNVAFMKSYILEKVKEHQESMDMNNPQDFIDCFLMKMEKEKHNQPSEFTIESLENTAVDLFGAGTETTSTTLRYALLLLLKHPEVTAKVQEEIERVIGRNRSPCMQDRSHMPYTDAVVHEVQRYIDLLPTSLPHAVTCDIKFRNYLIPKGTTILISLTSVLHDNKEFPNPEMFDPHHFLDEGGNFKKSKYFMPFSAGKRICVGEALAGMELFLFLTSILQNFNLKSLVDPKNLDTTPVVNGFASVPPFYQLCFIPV
T1 sequence (P08684 whole entry): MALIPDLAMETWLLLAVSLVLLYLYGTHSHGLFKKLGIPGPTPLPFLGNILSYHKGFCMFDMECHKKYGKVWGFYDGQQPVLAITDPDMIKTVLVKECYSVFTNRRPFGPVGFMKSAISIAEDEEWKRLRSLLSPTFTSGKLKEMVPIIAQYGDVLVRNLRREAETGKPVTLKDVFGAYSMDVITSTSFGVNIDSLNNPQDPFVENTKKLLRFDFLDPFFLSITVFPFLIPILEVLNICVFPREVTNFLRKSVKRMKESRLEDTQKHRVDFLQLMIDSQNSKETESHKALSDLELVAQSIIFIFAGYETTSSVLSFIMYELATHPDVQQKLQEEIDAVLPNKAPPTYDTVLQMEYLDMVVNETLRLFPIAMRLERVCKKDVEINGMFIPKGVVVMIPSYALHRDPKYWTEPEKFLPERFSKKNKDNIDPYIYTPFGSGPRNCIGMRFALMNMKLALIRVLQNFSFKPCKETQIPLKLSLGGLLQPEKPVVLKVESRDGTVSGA
Voltage-gated inwardly rectifying potassium channel KCNH2, sequence (Q12809 whole entry): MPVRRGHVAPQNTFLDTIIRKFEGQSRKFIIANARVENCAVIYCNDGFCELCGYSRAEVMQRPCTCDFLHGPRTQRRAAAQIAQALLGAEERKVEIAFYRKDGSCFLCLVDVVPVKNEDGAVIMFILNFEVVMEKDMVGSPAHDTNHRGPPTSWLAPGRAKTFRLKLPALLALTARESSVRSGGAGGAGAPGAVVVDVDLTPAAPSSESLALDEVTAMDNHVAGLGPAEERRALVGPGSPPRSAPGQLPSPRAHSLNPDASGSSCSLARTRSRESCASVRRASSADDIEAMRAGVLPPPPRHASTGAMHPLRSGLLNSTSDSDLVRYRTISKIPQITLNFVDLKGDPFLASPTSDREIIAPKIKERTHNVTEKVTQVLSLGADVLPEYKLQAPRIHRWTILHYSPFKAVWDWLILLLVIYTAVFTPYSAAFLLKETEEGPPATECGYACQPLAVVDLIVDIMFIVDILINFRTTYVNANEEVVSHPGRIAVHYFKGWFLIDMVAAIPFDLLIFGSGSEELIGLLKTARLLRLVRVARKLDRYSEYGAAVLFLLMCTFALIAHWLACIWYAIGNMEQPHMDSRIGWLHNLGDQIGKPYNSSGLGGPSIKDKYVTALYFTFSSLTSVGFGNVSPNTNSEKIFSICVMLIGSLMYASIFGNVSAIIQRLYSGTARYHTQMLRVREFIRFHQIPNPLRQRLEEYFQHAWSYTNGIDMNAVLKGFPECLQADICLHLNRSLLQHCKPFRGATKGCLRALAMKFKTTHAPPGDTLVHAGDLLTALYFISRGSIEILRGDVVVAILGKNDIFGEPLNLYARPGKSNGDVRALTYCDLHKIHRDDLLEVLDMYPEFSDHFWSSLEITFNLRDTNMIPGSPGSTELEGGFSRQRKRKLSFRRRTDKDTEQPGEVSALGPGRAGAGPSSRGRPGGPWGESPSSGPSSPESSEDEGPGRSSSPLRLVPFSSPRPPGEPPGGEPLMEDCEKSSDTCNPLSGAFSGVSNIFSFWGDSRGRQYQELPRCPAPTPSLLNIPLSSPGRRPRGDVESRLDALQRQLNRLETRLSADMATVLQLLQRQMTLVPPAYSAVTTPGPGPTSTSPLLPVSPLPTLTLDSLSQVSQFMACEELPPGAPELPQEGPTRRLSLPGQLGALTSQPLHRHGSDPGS

| SMILES | Stability (Liver microsome [1]) | solubility [2] | inhibition (INH) (Cytochrome P450 3A4 [3]) | inhibition (INH) (Cytochrome P450 3A4 [4]) | Stability (Liver microsome [5]) | inhibition (INH) [6] | solubility [7] | inhibition (INH) (Cytochrome P450 2C9) | Activity (Platelet [8]) [%] | IC50 (P2Y purinoceptor 12) [nM] | inhibition (INH) (Cytochrome P450 2D6) | Activity (Platelet [9]) [%] | IC50 (Platelet [10]; Homo sapiens, Platelet, Plasma) [nM] | Activity (Platelet [11]) [%] | Ratio IC50 [12] | IC50 (Platelet [10]; platelet) [nM] |
| --- | --- | --- | --- | --- | --- | --- | --- | --- | --- | --- | --- | --- | --- | --- | --- | --- |
| CCOC(=O)N1CCN(C(=O)[C@H](CCC(=O)O)NC(=O)c2cc(Nc3ccccc3)nc(-c3ccccc3)n2)CC1 | Stable | soluble | Not Active | Not Active | Stable | Not Active | soluble | Not Active | >60 | 177 | Not Active | >30 | – | – | – | – |
| CCOC(=O)N1CCN(C(=O)[C@H](CCC(=O)O)NC(=O)c2cc([C@H]3C[C@@H]3CO)nc(-c3ccccc3)n2)CC1 (racemic) | Stable | soluble | Not Active | Not Active | Stable | Not Active | soluble | Not Active | <30 | 23 | Not Active | – | 71 | <70 | 3.1 | – |
| CCOC(=O)N1CCN(C(=O)[C@H](CCC(=O)O)NC(=O)c2cc(NC(=O)C3CCCCC3)nc(-c3ccccc3)n2)CC1 | Stable | soluble | Not Active | Not Active | Stable | Not Active | soluble | Not Active | >60 | 219 | Not Active | >30 | – | – | – | – |
| CCOC(=O)N1CCN(C(=O)[C@H](CCC(=O)O)NC(=O)c2cc(N3CCCC(O)C3)nc(-c3ccccc3)n2)CC1 (stereo partly drawn) | Stable | soluble | Not Active | Not Active | Stable | Not Active | soluble | Not Active | <30 | 21 | Not Active | – | 73 | <70 | 3.5 | – |
| CCOC(=O)N1CCN(C(=O)[C@H](CCC(=O)O)NC(=O)c2cc(C(C)(C)CO)nc(-c3ccccc3)n2)CC1 | Stable | soluble | Not Active | Not Active | Stable | Not Active | soluble | Not Active | <30 | 21 | Not Active | – | 121 | <70 | 5.8 | – |
| CCOC(=O)N1CCN(C(=O)[C@H](CCC(=O)O)NC(=O)c2cc(NS(=O)(=O)CC)nc(-c3ccccc3)n2)CC1 | Stable | soluble | Not Active | Not Active | Stable | Not Active | soluble | Not Active | >60 | 142 | Not Active | >30 | – | – | – | – |
| CCOC(=O)N1CCN(C(=O)[C@H](CCC(=O)O)NC(=O)c2cc(NC(C)CO)nc(-c3ccccc3)n2)CC1 (stereo partly drawn) | Stable | soluble | Not Active | Not Active | Stable | Not Active | soluble | Not Active | <30 | 56 | Not Active | – | 55 | <70 | 0.98 | – |
| CCOC(=O)N1CCN(C(=O)[C@H](CCC(=O)O)NC(=O)c2cc(-c3cn[nH]c3)nc(-c3ccccc3)n2)CC1 | Stable | soluble | Not Active | Not Active | Stable | Not Active | soluble | Not Active | >60 | – | Not Active | >30 | – | – | – | – |
| CCOC(=O)N1CCN(C(=O)[C@H](CCC(=O)O)NC(=O)c2cc(N3CC[C@@H](O)C3)nc(-c3ccccc3)n2)CC1 | Stable | soluble | Not Active | Not Active | Stable | Not Active | soluble | Not Active | <30 | 52 | Not Active | – | 99 | <70 | 1.9 | – |
| CCOC(=O)N1CCN(C(=O)[C@H](CCC(=O)O)NC(=O)c2cc(NC(=O)c3ccccc3)nc(-c3ccccc3)n2)CC1 | Stable | soluble | Not Active | Not Active | Stable | Not Active | soluble | Not Active | >60 | 178 | Not Active | >30 | – | – | – | – |
| CCOC(=O)N1CCN(C(=O)[C@H](CCC(=O)O)NC(=O)c2cc(-c3ccncc3)nc(-c3ccccc3)n2)CC1 | Stable | soluble | Not Active | Not Active | Stable | Not Active | soluble | Not Active | >60 | 53 | Not Active | >30 | – | – | – | – |
| CCOC(=O)N1CCN(C(=O)[C@H](CCC(=O)O)NC(=O)c2cc([C@H]3C[C@@H]3COC)nc(-c3ccccc3)n2)CC1 (racemic) | Stable | soluble | Not Active | Not Active | Stable | Not Active | soluble | Not Active | <30 | 39 | Not Active | – | – | <70 | 4.9 | 192 |
| CCOC(=O)N1CCN(C(=O)[C@H](CCC(=O)O)NC(=O)c2cc(-c3ccsc3)nc(-c3ccccc3)n2)CC1 | Stable | soluble | Not Active | Not Active | Stable | Not Active | soluble | Not Active | >60 | 11 | Not Active | >30 | – | – | – | – |
| CCOC(=O)N1CCN(C(=O)[C@H](CCC(=O)O)NC(=O)c2cc(NCCC(=O)O)nc(-c3ccccc3)n2)CC1 | Stable | soluble | Not Active | Not Active | Stable | Not Active | soluble | Not Active | >60 | 198 | Not Active | >30 | – | – | – | – |
| CCOC(=O)N1CCN(C(=O)[C@H](CCC(=O)O)NC(=O)c2cc(N3CCC(N)C3)nc(-c3ccccc3)n2)CC1 (stereo partly drawn) | Stable | soluble | Not Active | Not Active | Stable | Not Active | soluble | Not Active | <30 | 76 | Not Active | – | 86 | <70 | 1.1 | – |
